F508del corr: CFTR F508del correction in bronchial cells | CFBE cells, YFP halide quenching; stimulated with forskolin plus potentiator P3; % fluorescence drop versus neutral controls | activity (quench increase), % at 7.58 µM | 350,000 compounds, 0.36% hits;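 active means mean added fluorescence quench of at least 8% versus neutral control, with both replicates also reaching 8%; inconclusive means only one of the mean or replicate conditions met; inactive means mean below 8% and not both replicates reaching 8%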;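 further: cells transiently co-express mutant CFTR-F508del with the halide-sensitive YFP; corrector assay measuring rescue of mutant channel to the surface after 24 h compound exposure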
S100A4 MyoIIA: S100A4-myosin IIA interaction inhibition; P26447; S100A4/TAMRA-MyoIIA peptide fluorescence polarization; inhibition, % at 10.7 µM; 360,000 compounds, 0.14% hits;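 active means mean inhibition of at least 70% across replicates, with every replicate also reaching that level; inconclusive means mean inhibition reaches 70% but some replicates fall short; inactive means mean inhibition below 70%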
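Test system: S100A4 monomer protein. Medium: HEPES buffer with Ca2+, pH 7.2. Reagent: fluorescent myosin IIA peptide, 5 nM. Compound dosing: single-point compound testing. Timing: 5 min between mix addition and reading. Benchmarks: DMSO neutral and TFP positive wells.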
HIV Env fusion: HIV envelope-mediated fusion inhibition | HeLa-JRFL Env/CEM21 cell fusion, luciferase | inhibition, % at 12.3 µM | 360,000 compounds, 1.1% hits | AID 651610;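 active means mean replicate inhibition score of at least 50 and every replicate individually at or above 50; inconclusive means only one of the two criteria met; inactive means mean below 50 and not all replicates reaching 50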;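 further: 0% = plate neutral controls and 100% = maraviroc near 300 nM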
FGF22 binding: binders of recombinant human FGF22 by thermal shift. activity (Tm shift, normalised), % at 9.99 µM. AID 651658. Q9HCT0. SYPRO orange fluorescence; percent of sucrose octasulfate shift, DMSO zero. 340,000 compounds, 1.5% hits;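 active means mean Tm shift, scaled 0 neutral to 100 positive control, at about 1.3% or above, every replicate too, limit read from the data; inconclusive means no clear call, values can overlap the other calls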
E-selectin induc: induces E-selectin expression in human endothelial cells; P16581; HUVEC E-selectin immunofluorescence imaging; normalized: neutral wells 0, TNF-alpha wells 100; activation, % at 7.58 µM; 260,000 compounds, 0.37% hits;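 active means mean E-selectin-positive cell signal at least 10% of the positive control, reached in at least 60% of replicates, without over 20% cell loss; inconclusive means no rule given, readout overlaps actives, possibly toxicity-flagged; inactive means the rest, including those meeting only one limit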
Target sequence (P16581 whole entry, looked up): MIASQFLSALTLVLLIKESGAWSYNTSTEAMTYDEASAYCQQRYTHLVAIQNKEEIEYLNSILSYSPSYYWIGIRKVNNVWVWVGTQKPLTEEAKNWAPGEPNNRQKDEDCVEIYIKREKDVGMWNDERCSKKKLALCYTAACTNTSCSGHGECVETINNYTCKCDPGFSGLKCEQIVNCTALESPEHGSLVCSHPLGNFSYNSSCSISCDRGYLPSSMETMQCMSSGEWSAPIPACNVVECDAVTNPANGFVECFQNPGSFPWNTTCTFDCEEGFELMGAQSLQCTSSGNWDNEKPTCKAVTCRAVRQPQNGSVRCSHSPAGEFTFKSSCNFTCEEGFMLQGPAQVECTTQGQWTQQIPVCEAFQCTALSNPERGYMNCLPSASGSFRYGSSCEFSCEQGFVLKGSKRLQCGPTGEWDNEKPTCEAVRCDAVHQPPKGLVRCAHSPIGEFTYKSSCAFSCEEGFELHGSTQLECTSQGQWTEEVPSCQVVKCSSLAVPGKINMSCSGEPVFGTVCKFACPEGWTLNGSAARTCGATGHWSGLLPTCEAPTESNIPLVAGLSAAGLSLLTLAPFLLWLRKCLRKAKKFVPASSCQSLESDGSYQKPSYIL
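Material: HUVEC primary endothelial cells; Amount: 3,000 cells per well; Dosing: single concentration; Medium: EGM-2 growth medium on 0.1% gelatin-coated wells; Read-out basis: percent E-selectin-positive cells; Signal: immunofluorescence imaging; Control set: TNF-alpha, DMSO.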
* hit, by the source's call; ? = inconclusive; . = no result given; ! = not confirmed by another sample; [ ] = remark or other dose. An excerpt weighted towards active compounds, which were near 2.7% of everything screened.

SMILES	F508del corr	S100A4 MyoIIA	HIV Env fusion	FGF22 binding	E-selectin induc
c1ccc2c(c1)OCC(CNc1ncnc3sccc13)O2 (configuration not stated)	.	.	57*	.	0
CC(C)(O)C#Cc1ccc([C@@H]2[C@H]3CN(C(=O)c4ccc(F)cc4)CCCCN3[C@H]2CO)cc1	0	-6	.	0	0
COc1ccccc1-c1cnc2c(c1)C(=O)N([C@H](C)CO)C[C@H](C)[C@@H](CN(C)C(=O)c1cccnc1)O2	-2	-3	-7[16.7 µM]	0	0
CCCc1nc(SCC(=O)N2CCC(C)CC2)c2c(=O)n(C)c(=O)n(C)c2n1	-1	-2	-5	0	.
O=C(C(Cc1ccccc1)n1cccc1)N1CCCCCC1 (configuration not stated)	1	2	17	0	3
CC(=O)NNC(=S)Nc1cccc(F)c1	-3	-3	-3	0	51*
C[C@@H]1CCCCO[C@H](CN(C)Cc2ccc(C(=O)O)cc2)[C@H](C)CN([C@@H](C)CO)C(=O)c2cc(N(C)C)ccc2O1	0	4	-1[16.7 µM]	0	1
C[C@@H]1CCCCO[C@H](CN(C)C(=O)CCC(F)(F)F)[C@@H](C)CN([C@H](C)CO)C(=O)c2cc(NC(=O)NC3CCCCC3)ccc2O1	3	-35	-8[16.7 µM]	0	0
Cc1nonc1CC(=O)N1CCCC(C(=O)c2cccc(C(F)(F)F)c2)C1 (configuration not stated)	-1	-3	22	46*	1
CCN(CC)C(=O)[C@H]1C[C@H](CC(=O)NCC23CC4CC(CC(C4)C2)C3)C(=O)N2CCc3c([nH]c4ccc(Cl)cc34)[C@]12C	-1	-5	65*	0	1
COCC(=O)N(C)C[C@H]1Oc2ncc(C#CC(C)(C)O)cc2C(=O)N([C@@H](C)CO)C[C@H]1C	0	.	.	.	1
CCSc1ccc([C@@H]2[C@@H]3C(=O)N(CC)C(=O)[C@@H]3[C@]3(C(=O)OC)CCCCN23)cc1	-2	0	63*	0	0
C[C@H]1CN([C@@H](C)CO)S(=O)(=O)c2ccc(-c3cccc(C(=O)N(C)C)c3)cc2O[C@H]1CN(C)C	0	9	0[16.7 µM]	1	0
CC1=CC(=O)c2ccccc2C1=O	-4	0	-14	0	-2
CCOC(=O)C1CCCN(C(=S)Nc2ccc(S(=O)(=O)N3CCOCC3)cc2)C1 (configuration not stated)	5	-5	17	43*	1
CN(C)c1ccc(C=c2c3ccccc3n3c2c2c([n+]3C)CCCC2)cc1	2	-6	-3	-1	68*
CCCC#Cc1cnc2c(c1)C(=O)N([C@H](C)CO)C[C@H](C)[C@H](CN(C)C(=O)c1cccc(F)c1)O2	3	2	8[16.7 µM]	0	0
CC1Cc2ccccc2N1C(=O)CSc1nnc2n1C(C)(C)Cc1ccccc1-2 (configuration not stated)	.	.	-42	.	.
COc1ccc2[nH]c(=O)c(CN(CC3CCCO3)S(=O)(=O)c3ccccc3)cc2c1 (configuration not stated)	-3	-5	19	44*	.
C[C@H](CO)N1C[C@H](C)[C@@H](CN(C)C(=O)NC2CCCCC2)Oc2ccc(NC(=O)CCCN(C)C)cc2C1=O	-3	12	-12[16.7 µM]	.	0
Cc1cc(=O)[nH]c2c3ccccc3nn12	-3	-1	8	44*	.
CC(SCc1ccccc1)C(=O)N/N=C/c1cc2c(cc1Br)OCO2 (configuration not stated)	.	.	88*	.	.
C=C1C(=O)O[C@H]2C[C@H]1[C@@H](OC(C)=O)C/C(C)=C/CC/C(C)=C\CC[C@]2(C)O	-3	1	81*	0	.
CC(C)(C)Cc1nnc(NC(=O)Cc2ccc([N+](=O)[O-])cc2)s1	.	.	35	.	0
COc1ccc(-c2cn(-c3ccccc3)c(=S)[nH]2)cc1OC	0	0	62*	0	0
SMILES	F508del corr	S100A4 MyoIIA	HIV Env fusion	FGF22 binding	E-selectin induc
C[C@H]1CN([C@@H](C)CO)C(=O)Cc2cc(NS(=O)(=O)c3ccccc3)ccc2O[C@@H]1CN(C)Cc1ccc(Cl)c(Cl)c1	-5	9	58*[16.7 µM]	-1	6
CC(C)NC(=O)N(C)C[C@H]1Oc2c(NC(=O)c3ccc(-c4nccs4)cc3)cccc2C(=O)N([C@@H](C)CO)C[C@H]1C	2	49	-54[16.7 µM]	0	65*!
CC(C)Cc1nnc(NC(=O)Cc2cccs2)s1	.	-21	15	43*	.
C[C@@H]1CN([C@@H](C)CO)C(=O)Cc2cc(NC(=O)Cc3cn(C)c4ccccc34)ccc2O[C@H]1CN(C)Cc1ccc(Oc2ccccc2)cc1	-2	.	-10[16.7 µM]	0	6
CC(=O)Nc1ccc(C=NNc2nnc(NN=Cc3ccc(NC(C)=O)cc3)c3ccccc23)cc1	-4	72*	15	0	5
COc1ccc([C@@H]2[C@@H]3C(=O)N(C(C)(C)C)C(=O)[C@@H]3[C@]3(CC(C)C)C(=O)N(c4ccc(C(F)(F)F)cc4)C(=O)N23)cc1	5	-5	109*	-1	0
O=C(Nc1ccc(F)cc1)c1nc[nH]c1C(=O)O	2	-6	20	0	2
C[C@@H](NC(=O)N(C)C[C@H]1OCc2ccccc2-c2c(n(C)c3ccccc23)C(=O)N([C@@H](C)CO)C[C@@H]1C)c1ccccc1	-3	-5	27[16.7 µM]	-1	0
C[C@H]1CN([C@@H](C)CO)C(=O)c2cccc(NC(=O)C3CC3)c2O[C@@H]1CN(C)Cc1ccc2c(c1)OCO2	0	122*	-36[16.7 µM]	0	0
CC(C)c1cccc(C(C)C)c1NC(=O)COC(=O)[C@H](C)NC(N)=O	-2	0	-2	0	0
C/C=C/c1ccc2c(c1)O[C@@H](CN(C)C(=O)Nc1ccccc1)[C@@H](C)CN([C@@H](C)CO)S2(=O)=O	-2	3	-18[16.7 µM]	0	1
Cc1ccc(C)c(C(=O)CN2C(=O)NC3(CCCCCCC3)C2=O)c1	2	-6	9	0	16
CCC(C)NC(=S)N1CCN(Cc2ccc3c(c2)OCO3)CC1 (configuration not stated)	2	-11	-6	43*	.
CC(=Nc1ccccc1O)c1sc2ccccc2c1O	10*	3	-6	0	0
Cc1noc(C)c1S(=O)(=O)Nc1cccc2c1O[C@H](CN(C)Cc1ccc(C(=O)O)cc1)[C@H](C)CN([C@@H](C)CO)C2=O	0	-2	34[16.7 µM]	0	-2
C[C@@H]1CN([C@H](C)CO)C(=O)c2cccc(NC(=O)Nc3ccccc3)c2O[C@H]1CN(C)S(=O)(=O)c1ccc(F)cc1	0	8	.	0	0
C[C@@H]1CN([C@@H](C)CO)C(=O)Cc2cc(NC(=O)Cn3cnnn3)ccc2O[C@H]1CN(C)C(=O)Nc1ccc(F)cc1	-1	.	-7[16.7 µM]	.	86*
COc1ccccc1NC(=O)c1ccc2c(c1)nnn2C	1	2	-16	44*	.

Assay outcomes (PubChem BioAssay)
